Reference: paper PMC9716260 (Cancer Discovery, 2022)

Key:
[1] = tested on: BRG1 binding sites in BT869 (H3.3K27M-glioma) neurospheres; experiment: ATAC-seq chromatin accessibility in drug-treated BT869 neurospheres; type: cell-based, human; conditions: BT869, 1 μmol/L, 24 and 48 hours
How it was run: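 BT869 neurospheres were exposed to DMSO or 1 μmol/L BRG1/BRM inhibitor or degrader and collected 24 or 48 h later without FACS enrichment of viable cells. Bulk ATAC-seq was run as two biological replicates, each with two technical replicates. Genes linked to differentially accessible peaks were overlapped with single-cell H3K27M glioma metaprograms.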

BRG1/BRM = experiment: Immunoblot for BRG1/BRM and cleaved PARP in degrader-treated neurospheres; type: cell-based, human
How it was run: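 BT869, HSJD-DIPG007 and SU-DIPGXIIIP* neurospheres were collected 24, 48 and 72 h after rising degrader concentrations; SU-DIPGXIIIP* was also collected at 6 h. SU-DIPGXIIIP* gave nuclear extracts; the other two gave whole-cell lysates in NP-40/deoxycholate/SDS buffer with protease and phosphatase inhibitors. Blots were blocked in 5% milk/TBST, then BRG1, BRM, PARP, cleaved PARP, GAPDH and H3 antibodies at 1:1,000 overnight at 4°C, then HRP secondary 1 h at RT, then ECL.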

BRG1 = BRG1 (Homo sapiens, UniProt P51532); experiment: SILAC quantitative proteomics in BT869 neurospheres; type: cell-based; conditions: BT869, 1 μmol/L, 2 days of treatment
BRG1, sequence (P51532 whole entry): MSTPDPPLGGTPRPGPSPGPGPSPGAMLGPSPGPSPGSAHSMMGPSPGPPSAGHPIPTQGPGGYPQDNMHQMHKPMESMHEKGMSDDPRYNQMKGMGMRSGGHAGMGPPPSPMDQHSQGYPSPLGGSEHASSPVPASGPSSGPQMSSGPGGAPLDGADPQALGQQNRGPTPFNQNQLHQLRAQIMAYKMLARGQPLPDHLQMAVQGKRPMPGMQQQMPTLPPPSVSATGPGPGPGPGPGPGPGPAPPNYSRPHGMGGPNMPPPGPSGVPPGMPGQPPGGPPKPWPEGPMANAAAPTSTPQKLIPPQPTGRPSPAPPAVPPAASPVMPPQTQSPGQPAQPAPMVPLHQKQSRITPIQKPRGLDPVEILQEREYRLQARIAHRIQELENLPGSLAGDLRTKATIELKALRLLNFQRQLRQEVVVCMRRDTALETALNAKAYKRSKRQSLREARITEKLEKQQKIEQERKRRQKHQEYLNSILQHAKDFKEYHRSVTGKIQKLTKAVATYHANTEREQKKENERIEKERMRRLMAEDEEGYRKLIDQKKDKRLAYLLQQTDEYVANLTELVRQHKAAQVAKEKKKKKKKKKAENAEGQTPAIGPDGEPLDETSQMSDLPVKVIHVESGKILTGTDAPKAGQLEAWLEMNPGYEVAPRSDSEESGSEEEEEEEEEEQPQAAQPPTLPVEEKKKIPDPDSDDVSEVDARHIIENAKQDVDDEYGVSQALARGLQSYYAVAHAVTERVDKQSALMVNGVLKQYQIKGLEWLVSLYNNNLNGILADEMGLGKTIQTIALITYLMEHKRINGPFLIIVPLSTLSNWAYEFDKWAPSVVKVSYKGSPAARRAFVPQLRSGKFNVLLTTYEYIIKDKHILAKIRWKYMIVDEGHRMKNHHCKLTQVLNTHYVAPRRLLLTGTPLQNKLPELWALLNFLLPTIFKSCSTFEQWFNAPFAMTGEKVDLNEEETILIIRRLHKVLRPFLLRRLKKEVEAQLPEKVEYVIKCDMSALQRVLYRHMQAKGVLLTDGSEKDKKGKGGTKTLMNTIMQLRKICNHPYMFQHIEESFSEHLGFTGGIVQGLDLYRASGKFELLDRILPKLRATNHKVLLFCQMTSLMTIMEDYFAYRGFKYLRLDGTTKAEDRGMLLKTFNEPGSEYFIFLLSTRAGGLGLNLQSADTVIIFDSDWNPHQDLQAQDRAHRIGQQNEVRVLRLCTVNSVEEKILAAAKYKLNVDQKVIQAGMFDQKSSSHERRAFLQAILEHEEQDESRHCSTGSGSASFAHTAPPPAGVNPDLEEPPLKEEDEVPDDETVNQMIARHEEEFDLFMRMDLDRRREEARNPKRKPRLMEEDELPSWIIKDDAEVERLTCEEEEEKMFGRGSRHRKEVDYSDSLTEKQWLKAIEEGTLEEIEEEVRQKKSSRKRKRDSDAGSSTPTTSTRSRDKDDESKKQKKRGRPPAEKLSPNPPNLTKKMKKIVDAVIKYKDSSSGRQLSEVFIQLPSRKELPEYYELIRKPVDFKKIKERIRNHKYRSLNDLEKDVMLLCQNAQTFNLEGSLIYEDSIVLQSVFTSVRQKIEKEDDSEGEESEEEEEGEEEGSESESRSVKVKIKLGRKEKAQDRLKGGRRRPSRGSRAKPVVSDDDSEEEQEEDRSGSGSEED
How it was run: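 BT869 cells were SILAC-labelled for 5 passages in custom TSM medium with heavy (13C615N2 lysine, 13C615N4 arginine) or light amino acids; incorporation was >95%. Cells (1.5 × 106) were seeded 1 day ahead, then given DMSO (light) or 1 μmol/L degrader (heavy) for 48 h. Lysis was in RIPA with protease inhibitors, benzonase and 1 mmol/L DTT. BCA-matched lysates were mixed 1:1. Significance came from a heteroscedastic two-tailed t test.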

[2] = Kinetic solubility analysis; type: physicochemical; conditions: PBS, pH 7.4, aqueous buffer, kinetic from dmso stock
How it was run: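 Test compound as a 10 mmol/L DMSO stock was diluted into 50 mmol/L PBS, pH 7.4, to a final 200 μmol/L. This was done in the lower chamber of filter vials by a contract laboratory.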

[3] = Plasma level after a single subcutaneous injection; type: in vivo; conditions: single subcutaneous injection of 50 mg/kg
[4] = tested on: SW-13 BRG1/BRM-deficient adrenocortical carcinoma cell line; experiment: Cell viability in BRG1/BRM-deficient control cell line; type: cell-based; conditions: Homo sapiens, SW13
How it was run: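 SW-13 cells were dosed with test compound at 24 and 96 h after plating, across 10 nmol/L to 10 μmol/L. Viability was read by CellTiter-Glo 7 days after drug exposure. Concentrations were log10-transformed and responses normalized to DMSO controls. Log IC50 was interpolated from a variable-slope least-squares fit.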

[5] = Pharmacokinetic study, drug in plasma and brain after intraperitoneal dose; type: in vivo, CD1 mice; conditions: after intraperitoneal administration, mass spectrometry
How it was run: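 Female CD1 mice, three per time point, received a single i.p. dose of test compound in 10% hydroxypropyl β-cyclodextrin in sterile water. Plasma and brain were collected at 30 min, 2 h and 4 h and quantified by LC/MS-MS. Parameters came from a noncompartmental model.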

[6] = tested on: BT869 (H3.3K27M-glioma) subcutaneous tumors; experiment: Subcutaneous xenograft, BT869; type: in vivo, NSG mice
How it was run: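 Female NSG mice aged about 6–8 weeks were implanted with BT869 cells, 3 × 10^6 in PBS/Matrigel, into the right flank. Groups of 10 received the degrader at 50 mg/kg i.p. daily or vehicle for up to 60 days. BRG1 immunostaining was scored as nuclear DAB OD mean.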

In the case of `Cc1ncsc1-c1ccc([C@H](C)NC(=O)[C@@H]2C[C@@H](O)CN2C(=O)[C@@H](NC(=O)CN2CCN(c3cc(-c4ccccc4O)nnc3N)CC2)C(C)(C)C)cc1` [AU-15330, reference compound], the “DNA accessibility at BRG1 binding sites (ATAC-seq)” value [1] is reported as “decrease in DNA accessibility at BRG1 binding sites”, the “Time to degradation of BRG1/BRM” value (BRG1/BRM; SU-DIPGXIIIP* cells) is reported as at most 6 h and the “Lowest concentration degrading BRG1/BRM” value (BRG1/BRM; SU-DIPGXIIIP* cells, 6 hours) is reported as 500 nmol/L.
With `O=C1CCC(N2C(=O)c3cccc(NCCCCNC(=O)c4cccc(C#Cc5cc(NC(=O)Nc6ccnc(Cl)c6)ccn5)c4)c3C2=O)C(=O)N1` (stereo not drawn) [JQ-dS-4, 3-((4-(3-(2-chloropyridin-4-yl)ureido)pyridin-2-yl)ethynyl)-N-(4-((2-(2,6-dioxopiperidin-3-yl)-1,3-dioxoisoindolin-4-yl)amino)butyl)benzamide] the “DNA accessibility at BRG1 binding sites (ATAC-seq)” value [1] was “decrease in DNA accessibility at BRG1 binding sites”, the “Proteins degraded (SILAC)” value (BRG1) was “BRG1 was one of the top significant proteins degraded” and the solubility at 24 h [2] was under 1.56 µM. It also gave a Plasma levels [3] of 240 ng/mL, a Plasma levels ([3]; converted from ng/mL) of about 300 nM and an IC50 [4] of 6 µM. For the same compound, the “Blood–brain barrier penetrance” value [5] was “limited penetration into brain tissue”, the “Time to complete degradation of BRG1/BRM” value (BRG1/BRM; BT869 cells) was 48 h and the “Time to complete degradation of BRG1/BRM” value (BRG1/BRM; HSJD-DIPG007 cells) was 72 h. The “Time to complete degradation of BRG1/BRM” value (BRG1/BRM; SU-DIPGXIIIP* cells) was 72 h, the “Degradation of BRG1 in treated tumors” value ([6]; BT869 s.c., 50 mg/kg i.p. daily, versus vehicle) was “negligible degradation of BRG1” and the “Body weight and toxic effects (plasma, liver, spleen)” value ([6]; mice treated for 45 days, Compound 14 20 mg/kg i.p. daily, JQ-dS-4 50 mg/kg i.p. daily) was “did not observe any significant changes in body weight or toxic effects”.
